Measured values: ChEMBL document CHEMBL1938298, “Synthesis and characterization of [¹²⁵I]2-iodo N-[(S)-{(S)-1-methylpiperidin-2-yl}(phenyl)methyl]3-trifluoromethyl-benzamide as novel imaging probe for glycine transporter 1” (Bioorg Med Chem, 2011)
The source made the active and inactive calls. The rule behind the calls is not given here.

Columns and labels:
[1] = target: T1, Sodium- and chloride-dependent glycine transporter 1 (Rattus norvegicus) (UniProt P28572); test: Binding affinity to GlyT1 in rat brain striatum at 0.03 to 0.04 nM preincubated for 20 mins in binding buffer before compound addition measured after 30 mins by autoradiography in presence of 0.01 mM GlyT1 inhibitor HPCP relative to control; type: tissue-based; conditions: tested as the 125I-labelled form
T1 sequence (whole entry): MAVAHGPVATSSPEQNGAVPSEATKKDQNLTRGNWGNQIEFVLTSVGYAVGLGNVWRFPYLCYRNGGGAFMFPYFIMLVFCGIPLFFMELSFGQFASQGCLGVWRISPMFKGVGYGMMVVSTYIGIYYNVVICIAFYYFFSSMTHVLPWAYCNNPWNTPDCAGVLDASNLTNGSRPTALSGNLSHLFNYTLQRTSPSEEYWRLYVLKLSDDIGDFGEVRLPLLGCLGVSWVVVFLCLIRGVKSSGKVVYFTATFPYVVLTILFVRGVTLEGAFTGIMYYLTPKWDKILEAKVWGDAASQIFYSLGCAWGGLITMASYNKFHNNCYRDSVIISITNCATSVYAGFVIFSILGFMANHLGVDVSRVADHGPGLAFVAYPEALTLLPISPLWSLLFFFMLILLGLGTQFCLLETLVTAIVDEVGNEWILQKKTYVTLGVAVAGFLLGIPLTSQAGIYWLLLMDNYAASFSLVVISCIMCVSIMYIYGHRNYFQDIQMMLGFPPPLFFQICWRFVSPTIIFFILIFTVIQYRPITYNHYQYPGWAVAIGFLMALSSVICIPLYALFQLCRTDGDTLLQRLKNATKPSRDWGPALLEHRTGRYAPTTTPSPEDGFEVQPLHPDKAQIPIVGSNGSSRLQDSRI

[2] = target: T1, Sodium- and chloride-dependent glycine transporter 1 (Rattus norvegicus); test: Binding affinity to GlyT1 in rat brain striatum at 0.03 to 0.04 nM preincubated for 20 mins in binding buffer before compound addition measured after 30 mins by autoradiography in presence of 0.01 mM GlyT2 inhibitor ORG25543 relative to control; type: tissue-based; conditions: tested as the 125I-labelled form
Mus musculus [3] = test: In vivo binding affinity to GlyT1 in ddY mouse brain cortex at 33.3 kBq, iv after 30 mins in presence of SSR504734 2 mg/kg, iv administered 15 mins prior to compound administration relative to control; type: functional, organism-based; parameters: dose 2 mg/kg; conditions: tested as the 125I-labelled form
Outline: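 Blocking study in male ddY mice (6 weeks, 30–35 g). The blocker (2 mg/kg in 30% DMSO/saline) was injected i.v. 15 min before about 33.3 kBq [125I]tracer i.v.; mice were killed at 30 or 60 min. Brains were divided into cortex, corpus callosum, hippocampus, thalamus, midbrain, medulla and cerebellum, weighed and gamma-counted as % dose/g. Values are mean ± SD, n = 5–6, compared to control by Kruskal–Wallis with Dunn's post-test.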

Mus musculus [4] = test: In vivo binding affinity to GlyT1 in ddY mouse brain midbrain at 33.3 kBq, iv after 60 mins in presence of SSR504734 2 mg/kg, iv administered 15 mins prior to compound administration relative to control; type: functional, organism-based; parameters: dose 2 mg/kg; conditions: tested as the 125I-labelled form
Mus musculus [5] = test: In vivo binding affinity to GlyT1 in ddY mouse brain midbrain at 200 kBq, iv after 60 mins by autoradiography relative to control; type: functional, organism-based; conditions: tested as the 125I-labelled form
[6] = target: T1, Sodium- and chloride-dependent glycine transporter 1 (Rattus norvegicus); test: Binding affinity to GlyT1 in rat brain cerebellum at 0.03 to 0.04 nM preincubated for 20 mins in binding buffer before compound addition measured after 30 mins by autoradiography in presence of 0.01 mM GlyT2 inhibitor ORG25543 relative to control; type: tissue-based; conditions: tested as the 125I-labelled form
Outline: (§1)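 Rat brain sagittal sections (20 µm) preincubated 20 min at 25 °C in Tris-HCl buffer pH 7.5 (NaCl, KCl, MgCl2, CaCl2), then 30 min at 25 °C with [125I] tracer (100 kBq, 0.03–0.04 nM) plus competitor (10 µM; glycine 1 or 10 mM). Cold washes, imaging plate 3 days, ROI PSL minus background per mm². % control from ≥triplicate slices, three rats.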

[7] = target: T1, Sodium- and chloride-dependent glycine transporter 1 (Rattus norvegicus); test: Binding affinity to GlyT1 in rat brain cerebellum at 0.03 to 0.04 nM preincubated for 20 mins in binding buffer before compound addition measured after 30 mins by autoradiography in presence of 0.01 mM NMDA receptor glycine site antagonist L-701,324 relative to control; type: tissue-based; conditions: tested as the 125I-labelled form; outline: as §1
[8] = target: T1, Sodium- and chloride-dependent glycine transporter 1 (Rattus norvegicus); test: Binding affinity to GlyT1 in rat brain cerebellar white matter at 0.03 to 0.04 nM preincubated for 20 mins in binding buffer before compound addition measured after 30 mins by autoradiography relative to control; type: tissue-based; conditions: tested as the 125I-labelled form
[9] = target: T1, Sodium- and chloride-dependent glycine transporter 1 (Rattus norvegicus); test: Binding affinity to GlyT1 in rat brain midbrain at 0.03 to 0.04 nM preincubated for 20 mins in binding buffer before compound addition measured after 30 mins by autoradiography in presence of GlyT1 inhibitor N-Me-SSR504734 relative to control; type: tissue-based; conditions: tested as the 125I-labelled form
[10] = target: T1, Sodium- and chloride-dependent glycine transporter 1 (Rattus norvegicus); test: Binding affinity to GlyT1 in rat brain midbrain at 0.03 to 0.04 nM preincubated for 20 mins in binding buffer before compound addition measured after 30 mins by autoradiography in presence of 1 mM GlyT1 substrate glycine relative to control; type: tissue-based; conditions: tested as the 125I-labelled form
[11] = target: T1, Sodium- and chloride-dependent glycine transporter 1 (Rattus norvegicus); test: Binding affinity to GlyT1 in rat brain corpus callosum at 0.03 to 0.04 nM preincubated for 20 mins in binding buffer before compound addition measured after 30 mins by autoradiography in presence of GlyT1 inhibitor N-Me-SSR504734 relative to control; type: tissue-based; conditions: tested as the 125I-labelled form; outline: as §1
Blood = test: Drug uptake in ddY mouse blood at 11.1 kBq, iv after 5 min by gamma counting; type: ADME, organism-based; conditions: in vivo
Outline: (§2)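 Male ddY mice (6 weeks, 30–35 g) received about 11.1 kBq [125I]tracer in 0.1 mL i.v. via tail vein. Killed at set times, organs dissected and weighed, radioactivity gamma counted. Reported as % injected dose/g tissue, mean ± SD, n = 5–6.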

Liver = test: Drug uptake in ddY mouse liver at 11.1 kBq, iv after 0.5 min by gamma counting; type: ADME, organism-based; conditions: in vivo
Outline: (§3)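 Male ddY mice (6 weeks, 30–35 g) were given about 11.1 kBq of [125I]tracer in 0.1 mL i.v. via the tail vein. At each time point the animals were killed and organs dissected, weighed and gamma-counted. Uptake is expressed as % injected dose per gram of tissue, mean ± SD, n = 5–6.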

Mus musculus [12] = test: In vivo binding affinity to GlyT1 in ddY mouse brain medullary region at 33.3 kBq, iv after 60 mins in presence of nonradioactive compound 2 mg/kg, iv administered 15 mins prior to compound administration relative to control; type: functional, Medulla of organ
Nucleic Acid = test: Ratio of drug level in brain to blood in ddY mouse at 11.1 kBq, iv after 15 min by gamma counting; type: ADME, organism-based
[13] = Metabolic stability in ddY mouse brain assessed as compound remaining at 185 kBq after 5 mins by radio-TLC; type: ADME, tissue-based; conditions: read-out: Stability
Pancreas = test: Drug uptake in ddY mouse pancreas at 11.1 kBq, iv after 5 min by gamma counting; type: ADME, organism-based; conditions: in vivo; outline: as §3
Heart = test: Drug uptake in ddY mouse heart at 11.1 kBq, iv after 30 min by gamma counting; type: ADME, organism-based; conditions: in vivo, 0.5 h; outline: as §2
Brain = test: Drug uptake in ddY mouse brain at 11.1 kBq, iv after 30 min by gamma counting; type: ADME, organism-based; conditions: in vivo, 0.5 h; outline: as §2

Activity [1] [%]	Activity [2] [%]	Activity [6] [%]	Activity [7] [%]	Activity [8]	Activity [9] [%]	Activity [10] [%]	Activity [11] [%]	Drug uptake (Blood) [% ID/g]	Drug uptake (Liver) [% ID/g]	Ratio (Nucleic Acid)	remaining at 5 min [13] [%]	Drug uptake (Pancreas) [% ID/g]	Drug uptake (Heart) [% ID/g]	Drug uptake (Brain) [% ID/g]	Structure (SMILES)	Activity (Mus musculus [3])	Activity (Mus musculus [4])	Activity (Mus musculus [5])	Activity (Mus musculus [12]) [%]
31.8	104	124	87.1	Active	25.3	106	20.2	–	–	–	–	–	–	–	CN1CCCC[C@H]1[C@@H](NC(=O)c1cccc(C(F)(F)F)c1I)c1ccccc1	inactive	inactive	Active	–
–	–	–	–	–	–	–	–	0.87	1.82	2.42	92	6.4	3.95	2.17	CN1CCCC[C@H]1[C@@H](NC(=O)c1cccc(C(F)(F)F)c1[125I])c1ccccc1	–	–	–	52
